Calls of active or inactive are those of the source. The rule behind the calls is not given here.
Key:
Format in all cases: cell-based
[1] = target: T1, Short transient receptor potential channel 4 (Mus musculus) (UniProt Q9QUQ5); experiment: Inhibition of mouse TRPC4beta expressed in HEK293 cells co-expressing MOR assessed as decrease in DAMGO-evoked membrane depolarization at 22 uM preincubated for 2 mins followed by DAMGO addition measured for 2.5 mins by FLIPR membrane potential dye-based fluorescence assay relative to control
T1 sequence (whole entry): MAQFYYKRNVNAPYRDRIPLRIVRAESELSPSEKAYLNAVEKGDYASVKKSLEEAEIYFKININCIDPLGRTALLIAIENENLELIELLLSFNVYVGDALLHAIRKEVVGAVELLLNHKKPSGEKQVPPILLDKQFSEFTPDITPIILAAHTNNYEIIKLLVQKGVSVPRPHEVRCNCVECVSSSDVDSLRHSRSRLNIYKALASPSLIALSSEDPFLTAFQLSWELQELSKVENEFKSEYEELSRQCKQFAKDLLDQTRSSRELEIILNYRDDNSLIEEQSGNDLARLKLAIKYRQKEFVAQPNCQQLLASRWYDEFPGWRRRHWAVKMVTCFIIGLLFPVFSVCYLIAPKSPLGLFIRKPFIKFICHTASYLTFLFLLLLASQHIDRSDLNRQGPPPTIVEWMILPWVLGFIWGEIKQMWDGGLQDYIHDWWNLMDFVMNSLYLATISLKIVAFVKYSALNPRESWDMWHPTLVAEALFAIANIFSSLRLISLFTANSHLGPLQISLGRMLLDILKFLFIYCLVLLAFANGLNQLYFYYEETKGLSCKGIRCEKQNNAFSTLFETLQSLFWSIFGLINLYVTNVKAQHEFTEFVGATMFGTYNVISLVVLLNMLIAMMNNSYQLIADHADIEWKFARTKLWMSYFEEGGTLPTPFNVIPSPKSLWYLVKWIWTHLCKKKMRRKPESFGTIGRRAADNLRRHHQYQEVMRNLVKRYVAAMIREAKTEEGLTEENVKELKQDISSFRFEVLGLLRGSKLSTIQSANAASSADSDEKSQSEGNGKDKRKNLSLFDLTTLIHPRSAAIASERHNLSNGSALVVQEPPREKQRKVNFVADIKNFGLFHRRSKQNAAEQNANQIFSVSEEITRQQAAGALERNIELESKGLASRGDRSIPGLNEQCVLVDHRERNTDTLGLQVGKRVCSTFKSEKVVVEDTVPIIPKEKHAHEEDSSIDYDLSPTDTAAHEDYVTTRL
Method in brief: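 Same TRP panel as for the stimulation tests, with FMP dye for TRPC4 and M5 and Fluo8-AM for TRPA1, V1 and M8. Compound applied for 2 min before the channel agonist (TRPC4: 1 μM DAMGO). Inhibition of the agonist response measured on a FlexStation at 32 °C.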

[2] = target: T2, Short transient receptor potential channel 3 (Homo sapiens) (UniProt Q13507); experiment: Agonist activity at human TRPC3 expressed in HEK293 cells assessed as induction of channel current at 10 uM measured for 2.5 mins in presence of 0.5 mM Ca2+ by whole cell patch-clamp method
T2 sequence (whole entry): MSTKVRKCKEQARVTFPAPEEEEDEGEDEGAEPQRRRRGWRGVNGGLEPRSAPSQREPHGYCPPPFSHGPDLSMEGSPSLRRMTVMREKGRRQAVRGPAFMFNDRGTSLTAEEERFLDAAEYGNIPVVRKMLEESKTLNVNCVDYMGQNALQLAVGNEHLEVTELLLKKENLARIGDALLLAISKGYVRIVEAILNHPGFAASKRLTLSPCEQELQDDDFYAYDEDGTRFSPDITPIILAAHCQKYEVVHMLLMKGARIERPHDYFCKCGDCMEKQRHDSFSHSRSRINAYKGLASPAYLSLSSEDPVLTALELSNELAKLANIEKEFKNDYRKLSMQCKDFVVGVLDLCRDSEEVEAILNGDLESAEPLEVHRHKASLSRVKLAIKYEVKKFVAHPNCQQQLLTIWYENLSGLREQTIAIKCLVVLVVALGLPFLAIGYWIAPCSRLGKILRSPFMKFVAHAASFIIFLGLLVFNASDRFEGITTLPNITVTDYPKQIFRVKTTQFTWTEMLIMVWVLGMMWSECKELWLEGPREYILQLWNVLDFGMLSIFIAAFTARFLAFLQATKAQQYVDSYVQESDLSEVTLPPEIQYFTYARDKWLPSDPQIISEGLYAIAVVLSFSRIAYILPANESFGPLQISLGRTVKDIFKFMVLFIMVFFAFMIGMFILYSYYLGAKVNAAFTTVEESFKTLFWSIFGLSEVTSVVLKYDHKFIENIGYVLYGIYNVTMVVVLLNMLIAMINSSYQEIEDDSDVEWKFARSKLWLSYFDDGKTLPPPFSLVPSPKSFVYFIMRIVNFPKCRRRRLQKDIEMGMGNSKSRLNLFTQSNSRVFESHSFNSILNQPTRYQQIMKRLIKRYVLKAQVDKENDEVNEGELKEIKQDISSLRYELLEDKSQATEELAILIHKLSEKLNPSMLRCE
Method in brief: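 Whole-cell recording of human TRPC3 HEK293 cells in bath with 0.5 mM Ca2+. Pipette had 400 nM free Ca2+ buffered by BAPTA. Ramps +100 to −100 mV every 1 s. Compound at 10 μM applied by perfusion; I–V compared against basal.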

[3] = target: T2, Short transient receptor potential channel 3 (Homo sapiens); experiment: Agonist activity at human TRPC3 expressed in HEK293 cells assessed as induction of membrane depolarization measured for 2.5 mins in presence of 0.5 mM Ca2+ by FLIPR membrane potential dye-based fluorescence assay
Method in brief: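 HEK293 cells stably expressing human TRPC3, run on a FlexStation at 32 °C. Loaded with FMP dye, or Fluo-type Ca2+ dye with 2 mM probenecid. Extracellular NaCl/HEPES saline, pH 7.4, with 2 mM Ca2+ (standard) or 0.5 mM Ca2+. Read as F/F0. In 0.5 mM Ca2+, FMP EC50 from a Hill fit, n = 6.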

HEK293 = experiment: Induction of membrane potential depolarization in HEK293 cells measured for 2.5 mins by FLIPR assay; settings: human, hek293, 2.5 min
Method in brief: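 Parental HEK293 cells on a FlexStation at 32 °C, loaded with Fluo4-AM or FMP dye, in 2 mM Ca2+ extracellular saline, pH 7.4. Compound added and fluorescence read as F/F0.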

SMILES: Cc1nn2c(O)cc(C3CCN(C(=O)OCc4ccccc4)CC3)nc2c1-c1ccc(F)cc1
- inhibition [1]: 13%

SMILES: CCOC(=O)N1CCC(c2cc(O)n3nc(C)c(-c4ccc(C(F)(F)F)cc4)c3n2)CC1
- inhibition [1]: 33%

SMILES: CCOC(=O)N1CCC(c2cc(O)n3nc(C)c(-c4ccc(F)cc4)c3n2)CC1
- Activity [2]: Active
- Activity [3]: Dose-dependent effect
- Activity (HEK293): Non-Toxic
